Experimental data: PMC8604211 (Clinical and Translational Science, 2021)
Several values for one entry are separate records, joined by “and”; a condition that tells them apart may be missing. Equal values may be shown once. Read-outs that look alike come from different tables or passages of the source.

Tests used:
P-gp = P-gp (Homo sapiens, UniProt P08183); assay: P-gp bidirectional transport assay in human Caco-2 cell monolayers; assay type: in vitro ADME; conditions: Caco-2, pH 7.4
Clinical DDI study U107 = assay type: in vivo, human
Milademetan PBPK model = assay: Milademetan PBPK model; set-up: species or system human
Procedure, shortened: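 Minimal PBPK model with one adjusting compartment and ADAM absorption that includes intestinal P-gp; renal and biliary clearance set to zero. Vss, kin, kout, Vsac and oral clearance fitted to healthy-subject plasma data after a single fasted 100 mg oral dose.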

CYP3A4 [1] = biological target: T1, CYP3A4 (Homo sapiens, UniProt P08684); assay: Incubation of [14C]milademetan with recombinant human CYP3A4; assay type: in vitro ADME; conditions: [14C]milademetan 1 µM, 60 min, unpublished in-house data
Target sequence in this assay (P08684 whole entry): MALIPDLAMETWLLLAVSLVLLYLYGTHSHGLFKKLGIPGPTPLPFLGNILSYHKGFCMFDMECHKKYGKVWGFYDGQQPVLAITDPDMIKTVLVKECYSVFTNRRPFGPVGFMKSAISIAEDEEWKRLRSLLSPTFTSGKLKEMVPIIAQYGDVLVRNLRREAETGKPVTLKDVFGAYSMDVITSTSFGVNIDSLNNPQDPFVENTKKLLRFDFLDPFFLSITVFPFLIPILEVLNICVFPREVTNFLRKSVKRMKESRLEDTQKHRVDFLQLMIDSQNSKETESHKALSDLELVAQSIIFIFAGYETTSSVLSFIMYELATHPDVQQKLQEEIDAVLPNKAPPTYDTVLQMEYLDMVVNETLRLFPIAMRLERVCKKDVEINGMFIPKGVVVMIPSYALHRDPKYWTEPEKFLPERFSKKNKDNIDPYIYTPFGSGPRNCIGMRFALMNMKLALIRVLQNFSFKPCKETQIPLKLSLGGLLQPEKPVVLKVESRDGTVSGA

CYP3A5 = CYP3A5 (Homo sapiens, UniProt P20815); assay: Incubation of [14C]milademetan with recombinant human CYP3A5; assay type: in vitro ADME; conditions: [14C]milademetan 1 µM, 60 min, unpublished in-house data
Chain of CYP3A5 (P20815 whole entry): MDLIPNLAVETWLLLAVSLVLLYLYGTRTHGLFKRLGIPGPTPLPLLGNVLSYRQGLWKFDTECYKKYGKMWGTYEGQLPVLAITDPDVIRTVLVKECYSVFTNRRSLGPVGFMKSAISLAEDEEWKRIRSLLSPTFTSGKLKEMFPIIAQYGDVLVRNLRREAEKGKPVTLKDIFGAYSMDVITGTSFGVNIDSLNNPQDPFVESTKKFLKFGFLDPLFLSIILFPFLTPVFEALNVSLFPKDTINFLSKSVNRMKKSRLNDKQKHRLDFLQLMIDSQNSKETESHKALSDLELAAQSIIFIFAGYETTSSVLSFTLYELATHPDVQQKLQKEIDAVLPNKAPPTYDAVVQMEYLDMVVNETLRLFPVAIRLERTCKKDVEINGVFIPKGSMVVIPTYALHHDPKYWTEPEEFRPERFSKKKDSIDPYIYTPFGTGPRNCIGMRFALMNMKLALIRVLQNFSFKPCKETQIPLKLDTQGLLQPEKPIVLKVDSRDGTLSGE

CYP3A4 [2] = biological target: T1, CYP3A4; assay: CYP3A inhibition; assay type: in vitro ADME; conditions: pooled human hepatic microsomes, probe midazolam
Target sequence in this assay (P08684 2-503): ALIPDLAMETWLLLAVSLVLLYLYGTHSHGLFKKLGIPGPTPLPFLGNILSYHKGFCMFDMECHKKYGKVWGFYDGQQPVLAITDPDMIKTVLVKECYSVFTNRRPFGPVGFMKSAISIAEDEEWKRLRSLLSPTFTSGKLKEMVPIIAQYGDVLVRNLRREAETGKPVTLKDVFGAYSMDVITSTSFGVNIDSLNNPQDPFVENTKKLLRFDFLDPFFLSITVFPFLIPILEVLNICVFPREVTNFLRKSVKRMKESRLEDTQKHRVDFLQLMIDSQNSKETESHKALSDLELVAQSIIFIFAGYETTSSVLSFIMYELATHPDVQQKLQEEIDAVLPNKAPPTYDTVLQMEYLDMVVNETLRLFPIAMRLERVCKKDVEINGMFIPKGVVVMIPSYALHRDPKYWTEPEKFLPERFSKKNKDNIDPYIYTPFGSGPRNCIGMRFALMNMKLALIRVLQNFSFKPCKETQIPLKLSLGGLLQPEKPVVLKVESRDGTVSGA

[3] = Rat ADME study with [14C]milademetan; assay type: in vivo; conditions: single oral [14C]milademetan 30 mg/kg
[4] = Clinical food effect study; assay type: in vivo, human; conditions: high-calorie, high-fat meal vs fasted state; unpublished in-house data
[5] = Plasma protein unbound fraction measured in vitro; assay type: in vitro ADME
[6] = ref NCT01877382, cited from earlier work; for maximum tolerated dose: advanced solid tumors or lymphomas
[7] = Optimized by fitting clinical data (U107), milademetan alone, fasted
[8] = bile duct–cannulated rats, up to 48 h

Chain of P-gp (P08183 whole entry): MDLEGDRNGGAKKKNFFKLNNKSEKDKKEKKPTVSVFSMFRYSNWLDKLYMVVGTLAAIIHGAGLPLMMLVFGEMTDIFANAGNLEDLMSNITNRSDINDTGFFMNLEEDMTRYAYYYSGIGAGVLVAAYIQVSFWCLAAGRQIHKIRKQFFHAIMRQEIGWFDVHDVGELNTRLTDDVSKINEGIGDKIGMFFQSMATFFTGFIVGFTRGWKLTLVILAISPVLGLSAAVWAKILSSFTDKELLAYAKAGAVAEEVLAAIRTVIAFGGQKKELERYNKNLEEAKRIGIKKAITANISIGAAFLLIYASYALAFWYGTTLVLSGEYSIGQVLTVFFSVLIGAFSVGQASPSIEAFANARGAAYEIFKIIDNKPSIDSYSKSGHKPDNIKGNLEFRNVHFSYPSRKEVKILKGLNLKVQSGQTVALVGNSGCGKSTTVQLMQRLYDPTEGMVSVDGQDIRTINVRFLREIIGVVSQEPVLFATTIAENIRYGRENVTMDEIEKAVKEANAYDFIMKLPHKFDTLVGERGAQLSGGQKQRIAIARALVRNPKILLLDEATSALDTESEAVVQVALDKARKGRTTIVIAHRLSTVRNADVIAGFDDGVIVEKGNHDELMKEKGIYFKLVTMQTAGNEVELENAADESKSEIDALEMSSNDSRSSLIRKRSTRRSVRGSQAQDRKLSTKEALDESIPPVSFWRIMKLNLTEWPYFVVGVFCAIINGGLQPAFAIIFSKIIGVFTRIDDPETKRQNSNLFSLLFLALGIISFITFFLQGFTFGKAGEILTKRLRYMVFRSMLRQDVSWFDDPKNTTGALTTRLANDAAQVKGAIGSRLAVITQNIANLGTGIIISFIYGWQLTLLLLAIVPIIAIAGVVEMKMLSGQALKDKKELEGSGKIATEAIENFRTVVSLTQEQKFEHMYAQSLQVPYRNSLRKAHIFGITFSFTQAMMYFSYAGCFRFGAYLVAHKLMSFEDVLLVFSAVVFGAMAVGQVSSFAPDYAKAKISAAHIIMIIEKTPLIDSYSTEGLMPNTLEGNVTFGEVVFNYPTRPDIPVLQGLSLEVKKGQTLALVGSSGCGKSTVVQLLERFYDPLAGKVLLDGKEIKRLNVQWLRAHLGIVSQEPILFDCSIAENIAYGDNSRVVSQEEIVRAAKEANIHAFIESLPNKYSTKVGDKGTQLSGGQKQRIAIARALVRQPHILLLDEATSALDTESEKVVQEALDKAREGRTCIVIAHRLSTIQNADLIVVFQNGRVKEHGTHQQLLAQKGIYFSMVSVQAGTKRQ

Compound `CC(C)NCC(O)COc1cccc2ccccc12` (stereo not drawn) [Propranolol, reference compound] has a Papp (P-gp) of 43 ×10⁻⁶ cm/s.

For `CC1(C)CCC2(CC1)N[C@@H](C(=O)N[C@@H]1CC[C@@H](C(N)=O)OC1)[C@H](c1ccnc(Cl)c1F)[C@]21C(=O)Nc2cc(Cl)ccc21` [milademetan], the CL/F (Clinical DDI study U107; 100 mg alone, fasted (sequence AB, treatment A), geometric mean (CV%)) was 6.8 L/h and 6.80 L/h and 6.80 (33.5) L/h, the CL/F (Clinical DDI study U107; 100 mg with itraconazole (treatment B), geometric mean (CV%)) was 3.13 L/h and 3.13 (35.4) L/h and the CL/F (Clinical DDI study U107; 100 mg with posaconazole (treatment C), geometric mean (CV%)) was 2.91 L/h and 2.91 (25.5) L/h. For the same compound, the AUC(0-t) (Clinical DDI study U107; human, plasma, oral, 100 mg, AUClast, 100 mg alone, 2 h following a full meal (sequence AC, treatment A), geometric mean (CV%)) was 13500 ng·h/mL, the Cmax (Clinical DDI study U107; human, plasma, oral, 100 mg, Cmax, 100 mg alone, 2 h following a full meal (sequence AC, treatment A), geometric mean (CV%)) was 675 ng/mL and the Tmax (Clinical DDI study U107; human, plasma, oral, 100 mg, Tmax, 100 mg alone, 2 h following a full meal (sequence AC, treatment A), median (minimum–maximum)) was 3.03 h. The Vd/F (Clinical DDI study U107; human, plasma, oral, 100 mg, Vz/F, 100 mg alone, 2 h following a full meal (sequence AC, treatment A), geometric mean (CV%)) was 223 L, the half-life (Clinical DDI study U107; human, plasma, oral, 100 mg, t1/2, 100 mg alone, 2 h following a full meal (sequence AC, treatment A), arithmetic mean (SD)) was 21.3 h and the “Vsac (volume of single adjusting compartment)” value (Milademetan PBPK model; [7]) was 0.5 L/kg. For the same compound, the “kin (first-order rate constant to single adjusting compartment)” value (Milademetan PBPK model; [7]) was 0.07 h⁻¹, the “kout (first-order rate constant from single adjusting compartment)” value (Milademetan PBPK model; [7]) was 0.07 h⁻¹ and the “CLint,CYP3A4 (CYP3A4-specific intrinsic clearance)” value (Milademetan PBPK model; Optimized by fitting clinical data (U107), milademetan and itraconazole sequence) was 0.459 µL/min/pmol of isoform. For the same compound, the “oral clearance (CLpo), optimized” value (Milademetan PBPK model; fitted to period one of sequence AB (alone, fasted), U107) was 8.5 L/h, the microsomal CLint (Milademetan PBPK model; human) was 40.2 µL/min/mg and the “fmCYP3A4 (fraction metabolized by CYP3A4)” value (Milademetan PBPK model; optimized to recover observed AUCR and CmaxR of sequence AB (itraconazole)) was 0.58. The remaining parent (CYP3A4 [1]) was 61 % of the total radioactivity, the remaining parent (CYP3A5) was 84 % of the total radioactivity and the Papp at 120 min (P-gp) was 17 ×10⁻⁶ cm/s. For the same compound, the KI (inactivation) (CYP3A4 [2]) was 60.5 µM, the Ki (CYP3A4 [2]) was 4.2 µM and the “biliary excretion of radioactivity” value [3, 8] was 20.4 ± 1.8 % of the dose. For the same compound, the “radioactivity recovered in feces” value [3, 8] was 75.1 ± 3.3 % of the dose, the “radioactivity recovered in feces” value ([3]; noncannulated rats, after 168 hours) was 94.2 ± 0.7% and the “reduction of exposure (AUC) with food” value [4] was 24%. For the same compound, the fraction unbound [5] was 0.02, the accumulation at steady-state ([6]; 120 mg q.d. 21/28, after 18–21 days of continuous dosing) was 1.8 fold and the “dose proportionality of systemic exposure” value ([6]; dose range 15–340 mg) was “dose‐proportional increase in systemic drug exposure”. For the same compound, the maximum tolerated dose ([6]; q.d. 3/14 × 2 schedule) was 260 mg and the maximum tolerated dose ([6]; q.d. 21/28 schedule) was 160 mg.
